According to ChEMBL document CHEMBL1629431, “Synthesis and antitumor activity of some 2, 3-disubstituted quinazolin-4(3H)-ones and 4, 6- disubstituted- 1, 2, 3, 4-tetrahydroquinazolin-2H-ones” (2010):

What was measured:
Format in all cases: functional
HL-60(TB) = assay: Growth inhibition of human HL-60(TB) cells at 10 uM after 48 hrs by coulter counter method; conditions: HL-60, 48 h, read-out: GI
Method in brief: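 Part of the NCI 60-cell-line single-high-dose panel. Cells were seeded at 6 × 10⁴ cells/mL with test solution in duplicate wells, alongside PBS/DMSO controls at identical dilutions. Plates were held 48 h at 37 °C in a humidified 5% CO₂ incubator. Cells were then diluted 10-fold in saline and counted by Coulter counter, with counts corrected for dilution. Results are percent growth of treated cells, reported as GI %.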

K562 = assay: Growth inhibition of human K562 cells at 10 uM after 48 hrs by coulter counter method; conditions: K562, 48 h, read-out: GI
Method in brief: (§1)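 Single high-dose NCI 60-cell-line panel screen across nine tumor subpanels. Test solutions (0.2 mL) were added in duplicate to wells holding 1.8 mL of culture at 6 × 10⁴ cells/mL. Controls got PBS and DMSO at identical dilutions. Incubation was 48 h at 37 °C in humidified 5% CO₂. Cells were diluted 10-fold in saline, Coulter-counted and dilution-corrected. Results were expressed as percent growth inhibition versus control.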

MOLT-4 = assay: Growth inhibition of human MOLT4 cells at 10 uM after 48 hrs by coulter counter method; conditions: MOLT-4, 48 h, read-out: GI; method in brief: as §1
[1] = Growth inhibition of human […] cells at 10 uM after 48 hrs by coulter counter method; conditions: read-out: GI; method in brief: as §1
A549 = assay: Growth inhibition of human A549 cells at 10 uM after 48 hrs by coulter counter method; conditions: A549, 48 h, read-out: GI; method in brief: as §1
HOP-92 = assay: Growth inhibition of human HOP92 cells at 10 uM after 48 hrs by coulter counter method; conditions: HOP-92, 48 h, read-out: GI; method in brief: as §1
NCI-H226 = assay: Growth inhibition of human NCI-H226 cells at 10 uM after 48 hrs by coulter counter method; conditions: NCI-H226, 48 h, read-out: GI; method in brief: as §1
NCI-H23 = assay: Growth inhibition of human NCI-H23 cells at 10 uM after 48 hrs by coulter counter method; conditions: NCI-H23, 48 h, read-out: GI; method in brief: as §1
NCI-H522 = assay: Growth inhibition of human NCI-H522 cells at 10 uM after 48 hrs by coulter counter method; conditions: NCI-H522, 48 h, read-out: GI; method in brief: as §1
COLO 205 = assay: Growth inhibition of human COLO205 cells at 10 uM after 48 hrs by coulter counter method; conditions: COLO 205, 48 h, read-out: GI; method in brief: as §1
HCT-116 = assay: Growth inhibition of human HCT116 cells at 10 uM after 48 hrs by coulter counter method; conditions: HCT-116, 48 h, read-out: GI; method in brief: as §1
KM12 = assay: Growth inhibition of human KM12 cells at 10 uM after 48 hrs by coulter counter method; conditions: KM12, 48 h, read-out: GI; method in brief: as §1
SF-268 = assay: Growth inhibition of human SF268 cells at 10 uM after 48 hrs by coulter counter method; conditions: SF-268, 48 h, read-out: GI; method in brief: as §1
SF-539 = assay: Growth inhibition of human SF539 cells at 10 uM after 48 hrs by coulter counter method; conditions: SF-539, 48 h, read-out: GI; method in brief: as §1
SNB-75 = assay: Growth inhibition of human SNB75 cells at 10 uM after 48 hrs by coulter counter method; conditions: SNB-75, 48 h, read-out: GI; method in brief: as §1
U-251 = assay: Growth inhibition of human U251 cells at 10 uM after 48 hrs by coulter counter method; conditions: U-251, 48 h, read-out: GI; method in brief: as §1
M14 = assay: Growth inhibition of human M14 cells at 10 uM after 48 hrs by coulter counter method; conditions: M14, 48 h, read-out: GI; method in brief: as §1
SK-MEL-2 = assay: Growth inhibition of human SK-MEL-2 cells at 10 uM after 48 hrs by coulter counter method; conditions: SK-MEL-2, 48 h, read-out: GI; method in brief: as §1
SK-MEL-28 = assay: Growth inhibition of human SK-MEL-28 cells at 10 uM after 48 hrs by coulter counter method; conditions: SK-MEL-28, 48 h, read-out: GI; method in brief: as §1
UACC-62 = assay: Growth inhibition of human UACC62 cells at 10 uM after 48 hrs by coulter counter method; conditions: UACC-62, 48 h, read-out: GI; method in brief: as §1
IGROV-1 = assay: Growth inhibition of human IGROV1 cells at 10 uM after 48 hrs by coulter counter method; conditions: IGROV-1, 48 h, read-out: GI; method in brief: as §1
OVCAR-4 = assay: Growth inhibition of human OVCAR4 cells at 10 uM after 48 hrs by coulter counter method; conditions: OVCAR-4, 48 h, read-out: GI; method in brief: as §1
OVCAR-8 = assay: Growth inhibition of human OVCAR8 cells at 10 uM after 48 hrs by coulter counter method; conditions: OVCAR-8, 48 h, read-out: GI; method in brief: as §1
SK-OV-3 = assay: Growth inhibition of human SKOV3 cells at 10 uM after 48 hrs by coulter counter method; conditions: SK-OV-3, 48 h, read-out: GI; method in brief: as §1
786-0 = assay: Growth inhibition of human 786-0 cells at 10 uM after 48 hrs by coulter counter method; conditions: 786-0, 48 h, read-out: GI; method in brief: as §1
CAKI-1 = assay: Growth inhibition of human Caki1 cells at 10 uM after 48 hrs by coulter counter method; conditions: CAKI-1, 48 h, read-out: GI; method in brief: as §1
SN12C = assay: Growth inhibition of human SN12C cells at 10 uM after 48 hrs by coulter counter method; conditions: read-out: GI; method in brief: as §1
UO-31 = assay: Growth inhibition of human UO31 cells at 10 uM after 48 hrs by coulter counter method; conditions: UO-31, 48 h, read-out: GI; method in brief: as §1
PC-3 = assay: Growth inhibition of human PC3 cells at 10 uM after 48 hrs by coulter counter method; conditions: PC-3, 48 h, read-out: GI; method in brief: as §1
MCF7 = assay: Growth inhibition of human MCF7 cells at 10 uM after 48 hrs by coulter counter method; conditions: MCF7, 48 h, read-out: GI; method in brief: as §1
MDA-MB-231 = assay: Growth inhibition of human MDA-MB-231 cells at 10 uM after 48 hrs by coulter counter method; conditions: MDA-MB-231, 48 h, read-out: GI; method in brief: as §1
[2] = Growth inhibition of human Hs 578T cells at 10 uM after 48 hrs by coulter counter method; conditions: read-out: GI; method in brief: as §1
T47D = assay: Growth inhibition of human T47D cells at 10 uM after 48 hrs by coulter counter method; conditions: read-out: GI; method in brief: as §1
MDA-MB-468 = assay: Growth inhibition of human MDA-MB-468 cells at 10 uM after 48 hrs by coulter counter method; conditions: MDA-MB-468, 48 h, read-out: GI; method in brief: as §1

CSc1nc2ccccc2c(=O)n1-c1ccc(Cl)cc1 showed an inhibition of growth at 10 µM (HL-60(TB)) of 32%, an inhibition of growth at 10 µM (K562) of 44.1% and an inhibition of growth at 10 µM (MOLT-4) of 31.4%. It also gave an inhibition of growth at 10 µM [1] of 35.8%, an inhibition of growth at 10 µM (A549) of 30% and an inhibition of growth at 10 µM (HOP-92) of 30%. It also gave an inhibition of growth at 10 µM (NCI-H226) of 30%, an inhibition of growth at 10 µM (NCI-H23) of 30% and an inhibition of growth at 10 µM (NCI-H522) of 30%. For the same molecule, the inhibition of growth at 10 µM (COLO 205) was 30%, the inhibition of growth at 10 µM (HCT-116) was 30% and the inhibition of growth at 10 µM (KM12) was 30%. It also gave an inhibition of growth at 10 µM (SF-268) of 30%, an inhibition of growth at 10 µM (SF-539) of 30% and an inhibition of growth at 10 µM (SNB-75) of 30%. It also gave an inhibition of growth at 10 µM (U-251) of 30%, an inhibition of growth at 10 µM (M14) of 30% and an inhibition of growth at 10 µM (SK-MEL-2) of 30%. For the same molecule, the inhibition of growth at 10 µM (SK-MEL-28) was 30%, the inhibition of growth at 10 µM (UACC-62) was 30% and the inhibition of growth at 10 µM (IGROV-1) was 30%. For the same molecule, the inhibition of growth at 10 µM (OVCAR-4) was 30%, the inhibition of growth at 10 µM (OVCAR-8) was 30% and the inhibition of growth at 10 µM (SK-OV-3) was 30%. It also gave an inhibition of growth at 10 µM (786-0) of 30%, an inhibition of growth at 10 µM (CAKI-1) of 30% and an inhibition of growth at 10 µM (SN12C) of 30%. For the same molecule, the inhibition of growth at 10 µM (UO-31) was 30%, the inhibition of growth at 10 µM (PC-3) was 50.3% and the inhibition of growth at 10 µM (MCF7) was 30%. It also gave an inhibition of growth at 10 µM (MDA-MB-231) of 30%, an inhibition of growth at 10 µM [2] of 30% and an inhibition of growth at 10 µM (T47D) of 47%. The inhibition of growth at 10 µM (MDA-MB-468) was 30%.
